In ChEMBL document CHEMBL4304758, “Development of Peptide-Based Sirtuin Defatty-Acylase Inhibitors Identified by the Fluorescence Probe, SFP3, That Can Efficiently Measure Defatty-Acylase Activity of Sirtuin” (J Med Chem, 2019) one finds inhibition and Activity data, which are given here for 12 compounds.

Where a name gives a salt, the structure may show the parent alone. The source made the active and inactive calls. No cut-off for these calls is given here. Residues, ends and D or L forms follow the SMILES beside them. *: point of attachment. Phenylacetyl(4-E-phenylazo) = O=C(Cc1ccc(/N=N/c2ccccc2)cc1)*; X5 = CCN(CC)c1ccc(/N=N/c2ccc(CC(=O)*)cc2)cc1; X2 = CN(C)c1ccc(/N=N/c2ccc(C(=O)*)cc2)cc1; Tfa = O=C(C(F)(F)F)*

Test [1] deals with T1, NAD-dependent protein deacetylase sirtuin-1 (Homo sapiens) (UniProt Q96EB6).
T1 sequence (whole entry): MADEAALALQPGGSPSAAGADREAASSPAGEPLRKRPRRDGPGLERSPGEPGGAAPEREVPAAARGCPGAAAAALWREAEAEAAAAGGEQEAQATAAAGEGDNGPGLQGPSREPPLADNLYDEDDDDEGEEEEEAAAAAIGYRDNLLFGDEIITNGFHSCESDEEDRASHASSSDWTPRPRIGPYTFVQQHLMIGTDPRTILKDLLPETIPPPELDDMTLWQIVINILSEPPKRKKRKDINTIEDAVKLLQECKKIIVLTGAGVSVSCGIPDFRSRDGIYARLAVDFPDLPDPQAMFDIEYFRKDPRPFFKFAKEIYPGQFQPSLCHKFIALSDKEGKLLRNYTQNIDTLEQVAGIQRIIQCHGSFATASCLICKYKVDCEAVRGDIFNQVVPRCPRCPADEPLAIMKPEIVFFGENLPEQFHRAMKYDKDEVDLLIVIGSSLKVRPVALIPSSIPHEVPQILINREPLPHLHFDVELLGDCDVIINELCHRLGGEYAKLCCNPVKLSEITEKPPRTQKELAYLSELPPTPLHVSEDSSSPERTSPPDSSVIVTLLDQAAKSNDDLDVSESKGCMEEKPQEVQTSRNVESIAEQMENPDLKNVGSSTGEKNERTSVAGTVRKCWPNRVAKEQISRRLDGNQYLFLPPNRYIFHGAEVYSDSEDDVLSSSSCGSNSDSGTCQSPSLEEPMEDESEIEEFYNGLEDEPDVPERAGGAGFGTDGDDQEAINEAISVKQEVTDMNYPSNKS
Briefly: Inhibition of recombinant human C-terminal His6-tagged SIRT1 (Met1 to Ser747 residues) defatty-acylase activity expressed in Escherichia coli at 2 uM using SFP3 as substrate measured at 5 mins interval for 60 mins in presence of NAD+ by fluorescence assay relative to control.

In test [2] the target is T2, NAD-dependent protein deacetylase sirtuin-3, mitochondrial (Homo sapiens) (UniProt Q9NTG7).
T2 sequence (whole entry): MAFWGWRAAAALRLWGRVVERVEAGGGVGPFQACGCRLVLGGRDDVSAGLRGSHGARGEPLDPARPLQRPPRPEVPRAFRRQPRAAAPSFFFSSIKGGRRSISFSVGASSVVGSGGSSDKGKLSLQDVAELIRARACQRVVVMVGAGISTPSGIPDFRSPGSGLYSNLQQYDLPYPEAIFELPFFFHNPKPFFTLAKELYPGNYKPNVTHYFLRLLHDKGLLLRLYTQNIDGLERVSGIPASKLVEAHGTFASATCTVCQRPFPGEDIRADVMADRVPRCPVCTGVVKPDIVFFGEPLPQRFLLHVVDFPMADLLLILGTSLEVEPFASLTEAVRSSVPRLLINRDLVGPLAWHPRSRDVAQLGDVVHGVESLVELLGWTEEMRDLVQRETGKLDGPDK
Briefly: Inhibition of recombinant human SIRT3 (118 to 399 residues) defatty-acylase activity expressed in Escherichia coli at 2 uM using SFP3 as substrate measured at 5 mins interval for 60 mins in presence of NAD+ by fluorescence assay relative to control. The method in brief:
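SIRT3 at 60 nM final with 2.5 μM SFP3 and 500 μM NAD⁺ in Tris-HCl pH 8.0, 150 mM NaCl, 1 mM DTT, 0.05% Triton X-100. Final DMSO 0.2%, or 0.5% for AGK2/NAM. Fluorescence Ex 485/Em 535 nm every 5 min for 60 min at 37 °C. n = 3.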

For test [3], the target named is NAD-dependent protein deacylase sirtuin-6 (Homo sapiens) (UniProt Q8N6T7). Briefly: Inhibition of recombinant human N-terminal polyhis-tagged SIRT6 (1 to 355 residues) defatty-acylase activity expressed in Escherichia coli at 2 uM using SFP3 as substrate measured at 5 mins interval for 60 mins in presence of NAD+ by fluorescence assay relative to control.
Test [4] concerns the target T1, NAD-dependent protein deacetylase sirtuin-1 (Homo sapiens). Briefly: Inhibition of recombinant human C-terminal His6-tagged SIRT1 (Met1 to Ser747 residues) demyristoylase activity expressed in Escherichia coli at 1 uM using p53(Myr)-AMC as substrate measured after 3 hrs in presence of NAD+ and trypsin by fluorescence assay relative to control. The gist of the method:
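SIRT1 at 14 nM final with 50 μM p53(Myr)-AMC and 500 μM NAD⁺ in Tris-HCl pH 8.0/NaCl/DTT/Triton buffer, 0.5% DMSO, 3 h at room temperature. Trypsin (100 nM final) plus nicotinamide (1 mM final) then added. Fluorescence Ex 355/Em 460 nm read every 5 min for 20 min at 37 °C. n = 3.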

The target in test [5] is T2, NAD-dependent protein deacetylase sirtuin-3, mitochondrial (Homo sapiens). Briefly: Inhibition of recombinant human SIRT3 (118 to 399 residues) demyristoylase activity expressed in Escherichia coli at 1 uM using p53(Myr)-AMC as substrate measured after 3 hrs in presence of NAD+ and trypsin by fluorescence assay relative to control. The gist of the method:
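SIRT3 at 120 nM with 50 μM p53(Myr)-AMC and 500 μM NAD⁺ in Tris-HCl pH 8.0/NaCl/DTT/Triton buffer, 0.5% DMSO, 3 h at room temperature. Trypsin (100 nM) plus nicotinamide (1 mM) then added. Fluorescence Ex 355/Em 460 nm every 5 min for 20 min at 37 °C. n = 3.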

The next test has as its system HeLa. Briefly: Cytotoxicity against human HeLa cells assessed as reduction in cell viability at 50 uM measured after 72 hrs by CCK8 assay. The class given is functional, cell-based. The method in brief:
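HeLa cells, 1.0 × 10⁴ per well on PLL-coated plates, grown overnight in DMEM with 10% FBS and penicillin/streptomycin, 37 °C, 5% CO₂. Compounds added in DMEM (2% DMSO stock), range 1.56–50 μM final, for 72 h. CCK-8 reagent then 2 h at 37 °C, absorbance read at 450 nm. DMSO control.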
On the technique in general: Formazan colour is commonly taken as a measure of viable cells.

Test [6] concerns the target T3, NAD-dependent protein deacetylase sirtuin-2 (Homo sapiens) (UniProt Q8IXJ6).
T3 sequence (whole entry): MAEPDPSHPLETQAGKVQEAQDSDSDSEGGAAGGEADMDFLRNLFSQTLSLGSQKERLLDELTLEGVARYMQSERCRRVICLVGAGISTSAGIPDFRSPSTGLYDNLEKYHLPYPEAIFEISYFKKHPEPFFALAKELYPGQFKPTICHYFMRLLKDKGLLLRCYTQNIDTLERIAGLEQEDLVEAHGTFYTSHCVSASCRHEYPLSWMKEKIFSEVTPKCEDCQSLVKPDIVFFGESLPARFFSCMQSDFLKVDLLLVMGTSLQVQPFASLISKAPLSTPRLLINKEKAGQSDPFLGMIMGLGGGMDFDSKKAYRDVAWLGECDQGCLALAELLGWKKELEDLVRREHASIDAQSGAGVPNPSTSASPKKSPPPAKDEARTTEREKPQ
Briefly: Inhibition of recombinant human SIRT2 defatty-acylase activity at 2 uM using SFP3 as substrate measured at 5 mins interval for 60 mins in presence of NAD+ by fluorescence assay relative to control.

Test [7] concerns the target T3, NAD-dependent protein deacetylase sirtuin-2 (Homo sapiens). Briefly: Inhibition of recombinant human SIRT2 demyristoylase activity at 1 uM using p53(Myr)-AMC as substrate measured after 3 hrs in presence of NAD+ and trypsin by fluorescence assay relative to control.
For test [8] the target is unchanged. Briefly: Inhibition of recombinant human SIRT2 demyristoylase activity using H4K16-Myr as substrate measured after 2 hrs in presence of NAD+ by HPLC analysis. The method in brief: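 H4K16-Myr at 100 μM with 500 μM NAD⁺ and 175 nM SIRT2 in Tris-HCl pH 8.0/NaCl/Triton buffer without DTT, 0.5% DMSO, 2 h at 37 °C. Inhibitors at 0.1–10 μM; AGK2 at 50 μM, NAM at 500 μM. Stopped with HCl/MeOH. Demyristoylated H4K16 product measured by HPLC at 280 nm. Percent inhibition, n = 3.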

Test [9] shares this target. Briefly: Inhibition of recombinant human SIRT2 deacylation activity using H4K16-Ac as substrate measured after 30 mins in presence of NAD+ by HPLC analysis. The gist of the method: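 H4K16-Ac peptide at 100 μM with 500 μM NAD⁺ and 175 nM SIRT2 in Tris-HCl pH 8.0/NaCl/Triton buffer lacking DTT, 0.5% DMSO, 30 min at 37 °C. Inhibitors at 0.01–10 μM. Stopped with HCl in MeOH. Deacetylated product quantified by reversed-phase HPLC at 280 nm.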

Sequence of NAD-dependent protein deacylase sirtuin-6 (Homo sapiens) (Q8N6T7 whole entry, the tested form may be a part): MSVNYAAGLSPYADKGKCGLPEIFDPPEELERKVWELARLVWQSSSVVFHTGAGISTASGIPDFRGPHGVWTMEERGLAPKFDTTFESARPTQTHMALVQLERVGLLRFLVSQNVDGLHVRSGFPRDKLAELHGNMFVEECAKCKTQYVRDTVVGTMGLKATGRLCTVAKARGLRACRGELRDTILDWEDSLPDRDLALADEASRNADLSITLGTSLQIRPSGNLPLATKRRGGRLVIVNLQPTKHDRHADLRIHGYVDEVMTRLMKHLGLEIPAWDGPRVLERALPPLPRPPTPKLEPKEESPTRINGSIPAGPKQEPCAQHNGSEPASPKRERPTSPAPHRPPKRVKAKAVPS

As to `CCCCCCCCCCCCCC(=S)NCCCC[C@H](NC(=O)OCc1ccccc1)C(=O)Nc1ccccc1`, the inhibition is 0.81% in test [1]; -0.9% in test [2]; -3.3% in test [3]; 2.7% in [4]; -1.2% in test [5]. Moreover, the outcome in the test on HeLa was Active.

In the case of `CC[C@H](C)[C@H](NC(C)=O)C(=O)N[C@@H](CCCCNC(=O)Cc1ccc(/N=N/c2ccccc2)cc1)C(=O)N[C@@H](CCCNC(=N)N)C(N)=O`, the inhibition in test [3] amounted to 28%.

Consider `C[C@H](NC(=O)[C@H](CCCCNC(=O)Cc1ccc(/N=N/c2ccc(O)cc2)cc1)NC(=O)OCc1ccccc1)C(N)=O`, for which the inhibition in [6] stood at 18%; in test [7], 5.3%; in test [1], 8.8%; in test [2], 5.9%; in test [3], 3.8%; in test [4], 20%. In [5], the inhibition was found to be 2.6%.

Regarding `C[C@H](NC(=O)[C@H](CCCCNC(=O)Cc1ccc(/N=N/c2ccc(OCCc3ccccc3)cc2)cc1)NC(=O)OCc1ccccc1)C(N)=O`, the inhibition is 1.4% in [6]; 2.9% in [7]; 2% in test [1]; 7% in [2]; -0.32% in test [3]; 6.3% in [4]. Besides, the inhibition in test [5] is -0.13%.

For the compound `C[C@H](NC(=O)[C@H](CCCCNC(=O)Cc1ccc(/N=N/c2ccc(OCc3ccccc3)cc2)cc1)NC(=O)OCc1ccccc1)C(N)=O`, the inhibition in test [6] was 13%; in [7], 3.2%; in [1], 1.3%; in [2], -0.08%; in test [3] it was -7.4%; in [4], 2.8%. The inhibition in test [5] came to 5.6%.

As for `Cc1cc(C)nc(SCC(=O)Nc2ncc(Cc3cccc4ccccc34)s2)n1`, the inhibition in test [3] was -2.2%.

On to `CC[C@H](C)[C@H](NC(=O)[C@H](CCCNC(=N)N)NC(C)=O)C(=O)N[C@@H](CCCCNC(=O)Cc1ccc(/N=N/c2ccccc2)cc1)C(=O)N[C@@H](CCCNC(=N)N)C(=O)N[C@@H](Cc1ccc(O)cc1)C(N)=O` (Ac-RIK(Phenylacetyl(4-E-phenylazo))RY-NH2), for which the figures for the inhibition entry in test [8], in test [9] and in test [3] were “Dose-dependent effect”, “Dose-dependent effect” and 32%, respectively. The result with HeLa was inactive.

Take `CC[C@H](C)[C@H](NC(=O)[C@H](CCCNC(=N)N)NC(C)=O)C(=O)N[C@@H](CCCCNC(=O)C(F)(F)F)C(=O)N[C@@H](CCCNC(=N)N)C(=O)N[C@@H](Cc1ccc(O)cc1)C(N)=O` (Ac-RIK(Tfa)RY-NH2): the inhibition in [1] was determined as 16%; in test [3], 3.1%; in [4], 32%; in test [5] it was 58%.

For the compound `CC[C@H](C)[C@H](NC(=O)[C@H](CCCNC(=N)N)NC(C)=O)C(=O)N[C@@H](CCCCNC(=O)Cc1ccc(/N=N/c2ccc(N(CC)CC)cc2)cc1)C(=O)N[C@@H](CCCNC(=N)N)C(=O)N[C@@H](Cc1ccc(O)cc1)C(N)=O` (Ac-RIK(X5)RY-NH2), the inhibition in [3] is 28%.

In the case of `CC[C@H](C)[C@H](NC(=O)[C@@H](NC(=O)[C@H](CCCCNC(=O)Cc1ccc(/N=N/c2ccccc2)cc1)NC(=O)[C@H](CC(=O)O)NC(=O)[C@H](CO)NC(C)=O)[C@@H](C)O)C(N)=O` (Ac-SDK(Phenylacetyl(4-E-phenylazo))TI-NH2), the inhibition in test [7] stood at 17%; in test [1], 18%; in test [2], 14%; in [3] it was 2.6%; in [4], 31%; in [5], 5.6%.

Turning to `CC[C@H](C)[C@H](NC(=O)[C@@H](NC(=O)[C@H](CCCCNC(=O)c1ccc(/N=N/c2ccc(N(C)C)cc2)cc1)NC(=O)[C@H](CC(=O)O)NC(=O)[C@H](CO)NC(C)=O)[C@@H](C)O)C(N)=O` (Ac-SDK(X2)TI-NH2), the inhibition stood at 7.8% in test [6]; 2% in test [7]; 8.9% in [1]; 10% in test [2]; 11% in test [3]; 3.2% in [4]. Further, the inhibition in test [5] was -1.1%.

With `CC[C@H](C)[C@H](NC(=O)[C@H](CCCCNC(=O)Cc1ccc(/N=N/c2ccccc2)cc1)NC(=O)[C@@H](NC(C)=O)C(C)C)C(=O)N[C@@H](CCCCN)C(=O)N[C@@H](CCCCN)C(N)=O` (Ac-VK(Phenylacetyl(4-E-phenylazo))IKK-NH2), the inhibition in test [3] stood at 0.64%.

The term inhibition denotes the change of the read-out against control, counted positive when it falls.
